# According to ChEMBL document CHEMBL3588757, “Structure-based design, synthesis and biological testing of piperazine-linked bis-epipodophyllotoxin etoposide analogs” (Bioorg Med Chem, 2015):
# Experiments:
# Format in all cases: functional
# NCI-H23 [1] = assay: Cytotoxicity against human NCI-H23 cells assessed as cell growth at 50 uM by SRB assay; settings: read-out: Activity
# SR [2] = assay: Cytotoxicity against human SR cells assessed as cell growth at 0.05 uM by SRB assay; settings: read-out: Activity
# NCI-H23 [3] = assay: Cytotoxicity against human NCI-H23 cells assessed as cell growth at 0.005 uM by SRB assay; settings: read-out: Activity
# M14 [4] = assay: Cytotoxicity against human M14 cells assessed as cell growth at 50 uM by SRB assay; settings: read-out: Activity
# LOX IMVI [5] = assay: Cytotoxicity against human LOXIMVI cells assessed as cell growth at 50 uM by SRB assay; settings: read-out: Activity
# SK-MEL-2 = assay: Cytotoxicity against human SK-MEL-2 cells assessed as cell growth at 5 uM by SRB assay; settings: read-out: Activity
# UO-31 [6] = assay: Cytotoxicity against human UO31 cells assessed as cell growth at 0.05 uM by SRB assay; settings: read-out: Activity
# SK-MEL-28 = assay: Cytotoxicity against human SK-MEL-28 cells assessed as cell growth at 0.5 uM by SRB assay; settings: read-out: Activity
# M14 [7] = assay: Cytotoxicity against human M14 cells assessed as cell growth at 0.05 uM by SRB assay; settings: read-out: Activity
# RXF 393 [8] = assay: Cytotoxicity against human RXF393 cells by SRB assay
# How it was run: (§1)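 NCI-60 panel screen; 5-dose testing giving GI50 per cell line, plus a single 10 µM one-dose test. Method details not given beyond the NCI screen.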
# RPMI-8226 [9] = assay: Cytotoxicity against human RPMI8226 cells assessed as cell growth at 50 uM by SRB assay; settings: read-out: Activity
# SR [10] = assay: Cytotoxicity against human SR cells assessed as cell growth at 0.005 uM by SRB assay; settings: read-out: Activity
# CAKI-1 = assay: Cytotoxicity against human Caki1 cells assessed as cell growth at 0.5 uM by SRB assay; settings: read-out: Activity
# KM12 = assay: Cytotoxicity against human KM12 cells assessed as cell growth at 0.05 uM by SRB assay; settings: read-out: Activity
# SNB-75 = assay: Cytotoxicity against human SNB75 cells assessed as cell growth at 5 uM by SRB assay; settings: read-out: Activity
# SK-OV-3 = assay: Cytotoxicity against human SKOV3 cells assessed as cell growth at 0.005 uM by SRB assay; settings: read-out: Activity
# MOLT-4 = assay: Cytotoxicity against human MOLT4 cells assessed as cell growth at 50 uM by SRB assay; settings: read-out: Activity
# OVCAR-4 = assay: Cytotoxicity against human OVCAR4 cells assessed as cell growth at 50 uM by SRB assay; settings: read-out: Activity
# TK-10 [11] = assay: Cytotoxicity against human TK10 cells by SRB assay; how it was run: as §1
# T47D [12] = assay: Cytotoxicity against human T47D cells assessed as cell growth at 0.05 uM by SRB assay; settings: read-out: Activity
# SW-620 = assay: Cytotoxicity against human SW620 cells assessed as cell growth at 0.5 uM by SRB assay; settings: read-out: Activity
# TK-10 [13] = assay: Cytotoxicity against human TK10 cells assessed as cell growth at 0.005 uM by SRB assay; settings: read-out: Activity
# HOP-92 [14] = assay: Cytotoxicity against human HOP92 cells assessed as cell growth at 50 uM by SRB assay; settings: read-out: Activity
# How it was run: (§2)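 Measured in the NCI-60 human tumour cell line panel using five-dose testing. Growth was recorded at each dose for each cell line, and a GI50 was derived for each line.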
# U-251 = assay: Cytotoxicity against human U251 cells assessed as cell growth at 5 uM by SRB assay; settings: read-out: Activity
# M14 [15] = assay: Cytotoxicity against human M14 cells assessed as cell growth at 0.005 uM by SRB assay; settings: read-out: Activity
# M14 [16] = assay: Cytotoxicity against human M14 cells by SRB assay; how it was run: as §1
# SF-539 = assay: Cytotoxicity against human SF539 cells by SRB assay; how it was run: as §1
# 786-0 = assay: Cytotoxicity against human 786-0 cells assessed as cell growth at 0.05 uM by SRB assay; settings: read-out: Activity
# HOP-92 [17] = assay: Cytotoxicity against human HOP92 cells assessed as cell growth at 5 uM by SRB assay; settings: read-out: Activity; how it was run: as §2
# RXF 393 [18] = assay: Cytotoxicity against human RXF393 cells assessed as cell growth at 0.5 uM by SRB assay; settings: read-out: Activity
# UO-31 [19] = assay: Cytotoxicity against human UO31 cells by SRB assay; how it was run: as §1
# IGROV-1 = assay: Cytotoxicity against human IGROV1 cells by SRB assay; how it was run: as §1
# SNB-19 = assay: Cytotoxicity against human SNB19 cells assessed as cell growth at 5 uM by SRB assay; settings: read-out: Activity
# RPMI-8226 [20] = assay: Cytotoxicity against human RPMI8226 cells assessed as cell growth at 0.5 uM by SRB assay; settings: read-out: Activity
# NCI-H23 [21] = assay: Cytotoxicity against human NCI-H23 cells assessed as cell growth at 0.5 uM by SRB assay; settings: read-out: Activity
# OVCAR-5 [22] = assay: Cytotoxicity against human OVCAR5 cells assessed as cell growth at 0.05 uM by SRB assay; settings: read-out: Activity
# A549 = assay: Cytotoxicity against human A549/ATCC cells assessed as cell growth at 0.5 uM by SRB assay; settings: read-out: Activity
# HOP-62 = assay: Cytotoxicity against human HOP62 cells assessed as cell growth at 5 uM by SRB assay; settings: read-out: Activity; how it was run: as §2
# T47D [23] = assay: Cytotoxicity against human T47D cells assessed as cell growth at 50 uM by SRB assay; settings: read-out: Activity
# LOX IMVI [24] = assay: Cytotoxicity against human LOXIMVI cells assessed as cell growth at 5 uM by SRB assay; settings: read-out: Activity
# OVCAR-5 [25] = assay: Cytotoxicity against human OVCAR5 cells assessed as cell growth at 5 uM by SRB assay; settings: read-out: Activity
# HL-60(TB) = assay: Cytotoxicity against human HL-60(TB) cells by SRB assay; how it was run: as §2
# HOP-92 [26] = assay: Cytotoxicity against human HOP92 cells assessed as cell growth at 0.05 uM by SRB assay; settings: read-out: Activity; how it was run: as §2
# MDA-MB-435 = assay: Cytotoxicity against human MDA-MB-435 cells assessed as cell growth at 5 uM by SRB assay; settings: read-out: Activity
# [27] = read-out: LC50 (the source's name)
# [28] = read-out: pLC50 (the source's name) (converted)
compound,measurement,setting,value
COc1cc([C@@H]2c3cc4c(cc3[C@@H](NC(=O)CN3CCN(CCCCCCN5CCN(CC(=O)N[C@@H]6c7cc8c(cc7[C@@H](c7cc(OC)c(O)c(OC)c7)[C@H]7C(=O)OC[C@@H]76)OCO8)CC5)CC3)[C@H]3COC(=O)[C@H]23)OCO4)cc(OC)c1O,growth at 50 µM,NCI-H23 [1],-6%
same,growth at 0.05 µM,SR [2],64%
same,growth at 0.005 µM,NCI-H23 [3],102%
same,growth at 50 µM,M14 [4],-19%
same,growth at 50 µM,LOX IMVI [5],-8%
same,growth at 5 µM,SK-MEL-2,86%
same,growth at 0.05 µM,UO-31 [6],97%
same,growth at 0.5 µM,SK-MEL-28,91%
same,growth at 0.05 µM,M14 [7],94%
same,GI50,RXF 393 [8]; read-out: GI50,9.33 µM
same,CC50,RXF 393 [8]; [27],> 50 µM
same,TGI,RXF 393 [8]; read-out: TGI,> 50 µM
same,GI50,RXF 393 [8]; read-out: pGI50 (converted),9.33 µM
same,CC50,RXF 393 [8]; [28],> 50.1 µM
same,TGI,RXF 393 [8]; read-out: pTGI (converted),> 50.1 µM
same,growth at 50 µM,RPMI-8226 [9],-13%
same,growth at 0.005 µM,SR [10],90%
same,growth at 0.5 µM,CAKI-1,88%
same,growth at 0.05 µM,KM12,103%
same,growth at 5 µM,SNB-75,22%
same,growth at 0.005 µM,SK-OV-3,104%
same,growth at 50 µM,MOLT-4,5%
same,growth at 50 µM,OVCAR-4,21%
same,GI50,TK-10 [11]; read-out: GI50,> 50 µM
same,CC50,TK-10 [11]; [27],> 50 µM
same,TGI,TK-10 [11]; read-out: TGI,> 50 µM
same,GI50,TK-10 [11]; read-out: pGI50 (converted),> 50.1 µM
same,CC50,TK-10 [11]; [28],> 50.1 µM
same,TGI,TK-10 [11]; read-out: pTGI (converted),> 50.1 µM
same,growth at 0.05 µM,T47D [12],90%
same,growth at 0.5 µM,SW-620,63%
same,growth at 0.005 µM,TK-10 [13],101%
same,growth at 50 µM,HOP-92 [14],14%
same,growth at 5 µM,U-251,23%
same,growth at 0.005 µM,M14 [15],89%
same,GI50,M14 [16]; read-out: GI50,2.31 µM
same,CC50,M14 [16]; [27],> 50 µM
same,TGI,M14 [16]; read-out: TGI,22.1 µM
same,GI50,M14 [16]; read-out: pGI50 (converted),2.29 µM
same,CC50,M14 [16]; [28],> 50.1 µM
same,TGI,M14 [16]; read-out: pTGI (converted),21.9 µM
same,GI50,SF-539; read-out: GI50,0.898 µM
same,CC50,SF-539; [27],> 50 µM
same,TGI,SF-539; read-out: TGI,3.57 µM
same,GI50,SF-539; read-out: pGI50 (converted),0.891 µM
same,CC50,SF-539; [28],> 50.1 µM
same,TGI,SF-539; read-out: pTGI (converted),3.55 µM
same,growth at 0.05 µM,786-0,96%
same,growth at 5 µM,HOP-92 [17],30%
same,growth at 0.5 µM,RXF 393 [18],91%
same,GI50,UO-31 [19]; read-out: GI50,> 50 µM
same,CC50,UO-31 [19]; [27],> 50 µM
same,TGI,UO-31 [19]; read-out: TGI,> 50 µM
same,GI50,UO-31 [19]; read-out: pGI50 (converted),> 50.1 µM
same,CC50,UO-31 [19]; [28],> 50.1 µM
same,TGI,UO-31 [19]; read-out: pTGI (converted),> 50.1 µM
same,GI50,IGROV-1; read-out: GI50,40 µM
same,CC50,IGROV-1; [27],> 50 µM
same,TGI,IGROV-1; read-out: TGI,> 50 µM
same,GI50,IGROV-1; read-out: pGI50 (converted),39.8 µM
same,CC50,IGROV-1; [28],> 50.1 µM
same,TGI,IGROV-1; read-out: pTGI (converted),> 50.1 µM
same,growth at 5 µM,SNB-19,15%
same,growth at 0.5 µM,RPMI-8226 [20],67%
same,growth at 0.5 µM,NCI-H23 [21],95%
same,growth at 0.05 µM,OVCAR-5 [22],89%
same,growth at 0.5 µM,A549,56%
same,growth at 5 µM,HOP-62,42%
same,growth at 50 µM,T47D [23],2%
same,growth at 5 µM,LOX IMVI [24],23%
same,growth at 5 µM,OVCAR-5 [25],58%
same,GI50,HL-60(TB); read-out: GI50,0.772 µM
same,CC50,HL-60(TB); [27],> 50 µM
same,TGI,HL-60(TB); read-out: TGI,33.8 µM
same,GI50,HL-60(TB); read-out: pGI50 (converted),0.776 µM
same,CC50,HL-60(TB); [28],> 50.1 µM
same,TGI,HL-60(TB); read-out: pTGI (converted),33.9 µM
same,growth at 0.05 µM,HOP-92 [26],82%
same,growth at 5 µM,MDA-MB-435,57%
